Source: PubChem
The list is not random: actives were taken first. Their share in the collection is about 2.6%.
PHOSPHO1 inh: blocks human PHOSPHO1 phosphatase activity; Q8TCT1; recombinant PHOSPHO1, absorbance phosphatase assay; AID 1565; inhibition, % at 13.3 µM; 1.1% of 290,000 active; in the data active = inhibition above about 60%
Target sequence (Q8TCT1 whole entry, looked up): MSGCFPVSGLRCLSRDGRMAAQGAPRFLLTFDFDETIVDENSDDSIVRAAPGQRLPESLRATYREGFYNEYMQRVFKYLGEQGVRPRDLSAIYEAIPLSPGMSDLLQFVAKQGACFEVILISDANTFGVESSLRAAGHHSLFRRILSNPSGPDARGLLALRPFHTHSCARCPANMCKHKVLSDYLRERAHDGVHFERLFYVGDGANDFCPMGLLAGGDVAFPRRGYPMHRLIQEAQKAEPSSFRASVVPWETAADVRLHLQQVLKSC
ARFGAP1 inh: inhibits rat ARF GTPase activating protein 1; inhibition, % at 16.5 µM; Arfgap1-stimulated ARF1 GTP hydrolysis, GDP FP detection; AID 651572; Q62848; 0.26% of 360,000 active;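 active = inhibition above a per-plate limit, mean inhibition of low control wells plus 3 SD, cut at about 25% in these data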;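 also: 0% = DMSO wells with enzyme and 100% = wells lacking Arfgap1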
Target sequence (Q62848 1-136 limits assumed): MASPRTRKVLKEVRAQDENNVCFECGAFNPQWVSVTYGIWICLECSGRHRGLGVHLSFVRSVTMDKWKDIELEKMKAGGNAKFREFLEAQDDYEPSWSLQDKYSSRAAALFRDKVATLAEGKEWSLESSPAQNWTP
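Repeats: one replicate per compound; assay system: rat Arfgap1 catalytic domain, aa 1-136; times: enzyme reaction 120 min at 25 °C after 20 min preincubation; detection: FP of antibody-bound GDP Alexa 633 tracer, ex 620/em 688 nm; benchmarks: high control wells lacking Arfgap1, low control full reaction with DMSO; reagent: human ARF1(Δ1-17)-GTP substrate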
VIM-2 inhibitor: blocks Pseudomonas aeruginosa VIM-2 metallo-beta-lactamase; purified VIM-2, nitrocefin hydrolysis, epi-absorbance fluorescence; 0.89% of 290,000 active; AID 1527; inhibition, % at 5.6 µM;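 active = inhibition above the mean of all tested compounds plus 3 SD, cutoff set per screening run, cut at about 7.5% in these data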;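 also: red hydrolysis product quenches plate fluorescence so inhibitors raise well fluorescence; 0% = enzyme with DMSO and 100% = DMSO without enzyme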
IMP-1 inh: inhibitors of Pseudomonas aeruginosa IMP-1 metallo-beta-lactamase. purified IMP-1, nitrocefin hydrolysis, epi-absorbance fluorescence. inhibition, % at 5.6 µM. 0.45% of 290,000 active;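 active = inhibition above the mean plus 3 SD of all compounds in the same screening run, cut at about 4.5% in these data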;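 also: 0% = IMP-1 with DMSO and 100% = DMSO wells lacking enzyme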
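System: purified IMP-1; amount: IMP-1 0.2 nM before substrate addition; compound: single dose, 5.6 µM; times: 25 °C, 15 min preincubation, 25 min reaction; signal: Epi-absorbance via hydrolysed-nitrocefin quenching of white-plate fluorescence, 480/530 nm, EDTA stop; benchmarks: DMSO with and without IMP-1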
Calb FLC: C. albicans growth modulation with fluconazole; growth inhibition, % (concentration not given with the values); 0.57% of 300,000 active; C. albicans CaCi-2 (fluconazole-resistant clinical isolate) + fluconazole, Alamar Blue growth, 48 h;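 active = growth inhibition above about 58% in most replicates, limit read from the data, passing the limit was not always enough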;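 also: all wells also contain fluconazole at 8 µg/ml as a sub-toxic cotreatment; 0% = median of DMSO wells and 100% = median of geldanamycin control wells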
ASAP1 inh: ASAP1 ArfGAP inhibition | Q9ULH1 | ASAP1-stimulated ARF1 GTP hydrolysis, GDP FP detection | inhibition, % at 16.5 µM | 0.19% of 360,000 active; in the data active = inhibition above about 25%;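 also: 0% = vehicle with enzyme and substrate and 100% = no enzyme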
Numbers without * were called inactive; / = not tested or not shown.

SMILES	PHOSPHO1 inh	ARFGAP1 inh	VIM-2 inhibitor	IMP-1 inh	Calb FLC	ASAP1 inh
CCOC(=O)C1=C(O)/C(=C/c2ccc(-c3ccccc3C(=O)O)o2)SC1=Nc1ccc(OC)cc1	-26	11	11*	-4	/	-10
Cc1ccc(-c2nnc(SCC(=O)N3CCCC3)o2)cc1C	92*	3	-1	-2	5	-1
Cc1nn(-c2ccccc2)c(N)c1N=Nc1ccccc1	7	2	-3	-3	-1	6
Cc1oc(-c2ccc(F)cc2)cc1-c1nn2c(-c3ccoc3C)nnc2s1	98*	14	/	/	-3	11
CCOC(=O)c1cc([N+](=O)[O-])c([N+](=O)[O-])cc1NC(C)=O	-5	2	2	0	106*	5
C=CCn1c(C)c(/C=C/c2cc[n+](C)cc2)c2ccccc21	-37	1	9.3*	4	-10	20
COc1ccccc1-c1n[nH]c(=S)n1N	-7	-11	1	-3	-4	-16
CCc1c(-c2cccc(F)c2)ncn1CCc1ccccc1OC	/	-2	/	/	/	10
COc1ccccc1NC(=O)Cn1cncc1-c1ccc([N+](=O)[O-])cc1	26	12	-2	-1	4	9
O=C(NCCCO)c1cc2c([nH]c3ccccc32)c(-c2ccccc2)n1	47	1	-1	-2	4	7
COc1ccc(Nc2ccc3c(c2)=NC2(CCCCC2)[N+]=3[O-])cc1	50	0	-2	-4	76	-15
Cc1ccc2oc(=O)c3cc(C(=O)NCCCN4CCC(C)CC4)sc3c2c1	/	-10	/	/	/	4
O=C(NC1CC1)[C@@H]1CSC2c3ccccc3C(=O)N21 (stereo partly specified)	34	16	-4	-2	8	-1
O=C(NCc1cccs1)Nc1cccs1	68*	0	-2	-2	8	-9
COc1cc(NC(=O)Cn2c(-c3cncs3)nc3ccccc32)cc(OC)c1OC	-2	14	8.6*	-3	-4	2
CN(C)CCCNc1c2ccccc2nc2ccccc12	/	10	12*	-1	21	-3
NC[C@H](Cc1ccccc1)NCCCCC1CCCCC1	/	6	/	/	/	-9
CCN=C1NC(CCc2ccccc2)C(C(=O)OC)=C(C)N1Cc1ccc(C(F)(F)F)cc1 (stereo unspecified)	/	-7	/	/	/	-7
COc1ccc(C2CC(=O)C(c3ccccc3C)=CN2Cc2ccccc2)cc1 (stereo unspecified)	/	-5	/	/	/	-15
CC1(O)CC(c2ccc(Cl)cc2)=NN1C(=O)c1ccc([N+](=O)[O-])cc1 (stereo unspecified)	9	8	-7	-4	95*	8
COC(=O)C1=C(C)N(Cc2ccccc2C(F)(F)F)C(=NCc2cc(OC)c(OC)c(OC)c2)NC1c1ccc(Cl)cc1 (stereo unspecified)	/	-4	/	/	/	0
C=CCN=C(NC#N)SCC(=O)NC(C)(C)C	-14	3	-3	5.4*	22	0
O=C(N/N=C/c1cccnc1)c1cc2ccccc2o1	5	18	-2	-3	-4	1
CC(C)(C)c1ccc(OCC(=O)NNC(=O)CCc2ccccc2)cc1	19	-8	-4	-3	-13	-1
COc1ccc(-c2c[n+]3c(n2-c2ccccc2)CCCCC3)cc1	-25	14	0	-1	112*	0
SMILES	PHOSPHO1 inh	ARFGAP1 inh	VIM-2 inhibitor	IMP-1 inh	Calb FLC	ASAP1 inh
COc1ccnc(N2CCN(c3ccccc3)CC2)c1C#N	3	16	-3	-3	79*	5
CCn1cc(/C=C(\NC(=O)c2ccccc2F)C(=O)NCCN2CCOCC2)c2ccccc21	65*	1	-3	-3	19	-18
CC(C)(C)NC(=S)N/N=C/c1cc(Br)c(O)c(Br)c1	/	3	0	-3	76*	0
CC1(C)CC(N=Cc2c(O)n(Cc3ccc4c(c3)OCO4)c(=O)c3ccccc23)CC(C)(C)N1	15	8	2	-4	88*	-3
O=C(NC(=S)Nc1ccc(CN2CCOCC2)cc1)c1ccc(-c2cccc(Cl)c2)o1	40	1	-5	-2	10	13
NC(=O)c1sc2nc(-c3ccccc3)ccc2c1N	14	4	0	2	45	-2
Cc1ccc(N2C=Nc3ccc(C)c4nc(C)cc2c34)cc1	15	0	11*	-1	7	-1
O=C(C(=O)N1CCN(C(=O)c2cccs2)CC1)c1cccc(C(F)(F)F)c1	/	9	/	/	/	9
O=C(O)C1C2CCC(CC2)C1C(=O)N1CCN(Cc2ccc(F)cc2)CC1 (stereo unspecified)	/	-6	0	15*	1	14
O=S(=O)(CS(=O)(=O)c1ccccc1Br)c1ccccc1Br	/	1	/	/	/	5
O=[N+]([O-])c1cc(CN2CCN(c3ccccc3)CC2)c(O)c2ncccc12	30	5	-4	-5	100*	-8
O=C(O)CCCn1nc(-c2ccccc2)c2ccccc21	10	-1	0	-2	3	-1
Oc1ccc(C2=NNC(c3ccc(O)cc3)=NN2)cc1	34	-14	-2	-4	94*	3
CCOc1cccc(CNCc2ccncc2)c1	62*	-5	-1	-3	5	8
NC(=O)c1ccccc1N/C=C1\CCCCC1=O	-22	7	1	-2	5	-6
O=C(CSc1nnnn1-c1ccccc1)NC(=O)Nc1ccc2c(c1)OCCO2	1	1	1	5.6*	-20	13
Cn1cccc1/C=N/n1c(-c2ccc(Cl)cc2)n[nH]c1=S	66*	2	1	0	-4	-5
CCn1c(COc2ccc(Cl)cc2)nnc1SCC(=O)Nc1ccc2c(c1)OCO2	60*	-1	0	-1	-11	1
CCn1c(Sc2nc(C)nc3scc(-c4cccs4)c23)n[nH]c1=O	14	6	4	-1	95*	16
CC(=O)NC(=S)Nc1ccccc1C(=O)Nc1ccccc1	-1	-1	0	28*	-2	8
CNC(=O)c1nnsc1S(=O)c1ccc(Cl)cc1 (stereo unspecified)	4	5	1	-1	105*	-2
Cc1ccccc1N=C(c1ccccc1)C1C(=O)c2ccccc2C1=O	/	-9	/	/	/	7
